Assay results taken from paper PMC10249145 (Cardiovascular & hematological agents in medicinal chemistry, 2023).

Tests used:
[1] = tested on: human plasma; conditions: normal human plasma, positive controls; cited from earlier work
[2] = tested on: human plasma; conditions: normal human plasma, positive controls; cited from earlier work; remark: listed apart in the source
[3] = target: T1, human FXIIa (Homo sapiens, UniProt P00748); assay: Direct inhibition of human FXIIa, chromogenic substrate hydrolysis assay; type: biochemical; conditions: for DeltaY (efficacy of inhibition) / HS (Hill slope): pH 7.4, 37 °C
T1 sequence (P00748 20-615): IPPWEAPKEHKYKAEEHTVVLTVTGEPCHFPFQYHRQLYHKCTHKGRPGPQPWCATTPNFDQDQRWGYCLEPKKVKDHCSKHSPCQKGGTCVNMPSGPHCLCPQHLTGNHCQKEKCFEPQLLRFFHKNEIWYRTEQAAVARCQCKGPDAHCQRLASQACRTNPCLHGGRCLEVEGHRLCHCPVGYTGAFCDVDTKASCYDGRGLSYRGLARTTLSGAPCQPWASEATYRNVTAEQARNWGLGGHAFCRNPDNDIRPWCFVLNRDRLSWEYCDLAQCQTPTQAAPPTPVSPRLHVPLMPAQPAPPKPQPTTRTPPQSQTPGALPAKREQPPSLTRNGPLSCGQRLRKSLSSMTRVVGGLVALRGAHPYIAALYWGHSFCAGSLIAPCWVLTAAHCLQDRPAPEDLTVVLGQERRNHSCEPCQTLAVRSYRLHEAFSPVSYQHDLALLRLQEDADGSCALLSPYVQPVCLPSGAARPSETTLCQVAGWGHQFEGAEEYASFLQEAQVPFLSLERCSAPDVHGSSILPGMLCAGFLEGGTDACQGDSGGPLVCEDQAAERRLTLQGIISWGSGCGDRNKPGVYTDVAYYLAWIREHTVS
Outline: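 Human FXIIa (stock 200 nM) was preincubated for 5 min with test compound or vehicle in Tris-HCl pH 7.4 with NaCl, 2.5 mM CaCl2, 0.1% PEG8000 and 0.02% Tween80 at 37 °C. Spectrozyme FXIIa (stock 5 mM) was then added. Twelve in-well concentrations (500–0.0025 μM) were tested. Residual activity was taken from the initial A405 rate, and a logistic fit gave IC50, efficacy and Hill slope (±1 S.E.).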

[4] = target: thrombin (Homo sapiens, UniProt P00734); assay: Inhibition of thrombin, chromogenic substrate hydrolysis assay; type: biochemical
Outline: (§1)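 Thrombin at about 6 nM with Spectrozyme TH at 50 μM (in-well), in pH 7.4 Tris-HCl buffer with NaCl, CaCl2, PEG8000 and Tween80. Substrate level was set from its KM. Residual activity was measured across several test compound concentrations, and a logistic fit of concentration-dependent inhibition gave IC50, efficacy and Hill slope.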

[5] = tested on: thrombin; assay: as above; type: biochemical, human; conditions: ratio of IC50 values
Outline: as §1

[6] = target: FXa (Homo sapiens, UniProt P00742, DEL180-234); assay: Inhibition of FXa, chromogenic substrate hydrolysis assay; type: biochemical
Outline: (§2)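 In-well FXa was about 1.09 nM with Spectrozyme FXa at 125 μM (from KM), in pH 7.4 Tris-HCl containing NaCl, 2.5 mM CaCl2, 0.1% PEG8000 and 0.02% Tween80. Several test compound concentrations were used; residual activity was fitted with a logistic equation for IC50 where inhibition was concentration-dependent.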

[7] = tested on: FXa; assay: as above; type: biochemical, human; conditions: ratio of IC50 values
Outline: as §2

[8] = target: FXIa (Homo sapiens, UniProt P03951); assay: Inhibition of FXIa, chromogenic substrate hydrolysis assay; type: biochemical
Chain of FXIa (Homo sapiens, UniProt P03951) (P03951 19-625): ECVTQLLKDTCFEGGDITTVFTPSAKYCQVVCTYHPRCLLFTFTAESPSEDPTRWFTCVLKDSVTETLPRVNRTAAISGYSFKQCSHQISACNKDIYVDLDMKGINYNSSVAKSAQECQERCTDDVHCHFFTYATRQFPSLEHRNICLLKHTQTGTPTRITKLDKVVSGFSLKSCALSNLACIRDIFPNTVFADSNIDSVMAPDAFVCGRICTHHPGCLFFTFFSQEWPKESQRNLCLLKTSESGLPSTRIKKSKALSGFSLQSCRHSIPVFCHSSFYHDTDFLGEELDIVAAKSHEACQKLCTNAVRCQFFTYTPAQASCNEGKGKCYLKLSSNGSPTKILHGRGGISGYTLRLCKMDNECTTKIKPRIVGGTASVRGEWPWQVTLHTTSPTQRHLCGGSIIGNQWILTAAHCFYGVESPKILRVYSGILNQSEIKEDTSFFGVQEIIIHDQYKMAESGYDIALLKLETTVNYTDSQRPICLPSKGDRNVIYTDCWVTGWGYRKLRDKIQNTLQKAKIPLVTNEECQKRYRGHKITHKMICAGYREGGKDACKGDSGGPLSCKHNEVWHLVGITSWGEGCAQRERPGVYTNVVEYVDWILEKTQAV
Outline: (§3)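 Human FXIa activity was measured with chromogenic substrate S-2366 in pH 7.4 Tris-HCl with NaCl, 2.5 mM CaCl2, 0.1% PEG8000 and 0.02% Tween80. Residual activity was measured at several test compound concentrations, and a logistic fit gave IC50, efficacy and Hill slope.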

[9] = tested on: FXIa; assay: as above; type: biochemical, human; conditions: ratio of IC50 values
Outline: as §3

[10] = target: human plasmin (Homo sapiens, UniProt P00747); assay: Inhibition of plasmin, chromogenic substrate hydrolysis assay; type: biochemical
Chain of human plasmin (Homo sapiens, UniProt P00747) (P00747 97-810): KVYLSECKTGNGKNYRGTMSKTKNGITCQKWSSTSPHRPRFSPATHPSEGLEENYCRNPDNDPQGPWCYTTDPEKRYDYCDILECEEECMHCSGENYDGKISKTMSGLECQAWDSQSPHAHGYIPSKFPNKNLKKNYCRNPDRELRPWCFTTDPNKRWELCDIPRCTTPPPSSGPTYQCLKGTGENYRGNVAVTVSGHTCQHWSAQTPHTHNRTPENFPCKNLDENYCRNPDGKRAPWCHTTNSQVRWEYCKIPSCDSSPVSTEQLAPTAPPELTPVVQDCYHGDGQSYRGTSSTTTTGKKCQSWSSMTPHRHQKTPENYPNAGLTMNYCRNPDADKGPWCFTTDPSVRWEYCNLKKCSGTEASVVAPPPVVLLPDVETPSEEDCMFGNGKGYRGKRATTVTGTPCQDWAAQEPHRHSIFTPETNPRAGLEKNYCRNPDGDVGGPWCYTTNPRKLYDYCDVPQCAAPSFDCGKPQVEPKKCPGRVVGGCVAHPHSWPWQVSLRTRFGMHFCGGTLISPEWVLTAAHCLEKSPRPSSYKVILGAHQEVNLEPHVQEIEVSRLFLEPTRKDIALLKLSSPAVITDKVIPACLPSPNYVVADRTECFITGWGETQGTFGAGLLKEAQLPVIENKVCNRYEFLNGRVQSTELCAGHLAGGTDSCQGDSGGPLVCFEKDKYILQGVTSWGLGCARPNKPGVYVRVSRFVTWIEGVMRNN
Outline: (§4)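 Human plasmin at about 20 nM with Spectrozyme PL at 50 μM in-well (set from KM), in pH 7.4 Tris-HCl with NaCl, 2.5 mM CaCl2, 0.1% PEG8000 and 0.02% Tween80. Residual activity was measured at several test compound concentrations, and a logistic fit gave IC50, efficacy and Hill slope.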

[11] = tested on: human plasmin; assay: as above; type: biochemical; conditions: ratio of IC50 values
Outline: as §4

[12] = target: FIXa (Homo sapiens, UniProt P00740, DEL192-226); assay: Inhibition of FIXa, chromogenic substrate hydrolysis assay; type: biochemical
Outline: (§5)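 FIXa assay: about 89 nM enzyme and 850 μM Spectrozyme FIXa (in-well, level set from KM), in pH 7.4 Tris-HCl with NaCl, CaCl2, PEG8000 and Tween80. Residual activity was measured at several test compound concentrations and fitted with a logistic equation for IC50 where inhibition was concentration-dependent.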

[13] = tested on: FIXa; assay: as above; type: biochemical, human; conditions: ratio of IC50 values
Outline: as §5

[14] = target: T2, FVIIa/tissue factor (Homo sapiens, UniProt P08709); assay: Inhibition of FVIIa/tissue factor, chromogenic substrate hydrolysis assay; type: biochemical
T2 sequence (P08709 61-466): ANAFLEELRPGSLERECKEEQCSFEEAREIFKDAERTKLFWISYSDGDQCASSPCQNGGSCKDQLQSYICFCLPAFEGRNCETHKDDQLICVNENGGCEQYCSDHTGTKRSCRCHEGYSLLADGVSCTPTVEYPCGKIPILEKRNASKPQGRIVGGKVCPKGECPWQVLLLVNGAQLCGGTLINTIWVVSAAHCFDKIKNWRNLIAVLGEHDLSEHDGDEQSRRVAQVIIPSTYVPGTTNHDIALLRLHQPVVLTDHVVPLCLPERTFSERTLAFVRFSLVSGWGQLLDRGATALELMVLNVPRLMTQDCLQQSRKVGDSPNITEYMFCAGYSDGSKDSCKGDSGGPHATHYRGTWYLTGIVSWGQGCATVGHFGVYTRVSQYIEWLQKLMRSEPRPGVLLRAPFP
Outline: (§6)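 FVIIa/tissue factor: enzyme about 8 nM with Spectrozyme VIIa at 1000 μM in-well, chosen from KM. Buffer was pH 7.4 Tris-HCl with NaCl, 2.5 mM CaCl2, 0.1% PEG8000 and 0.02% Tween80. Residual chromogenic activity was measured at several test compound concentrations, and a logistic fit gave IC50 where inhibition was concentration-dependent.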

[15] = tested on: FVIIa/tissue factor; assay: as above; type: biochemical, human; conditions: ratio of IC50 values
Outline: as §6

[16] = target: human plasma kallikrein (Homo sapiens, UniProt P03952); assay: Inhibition of plasma kallikrein, chromogenic substrate hydrolysis assay; type: biochemical
Chain of human plasma kallikrein (Homo sapiens, UniProt P03952) (P03952 20-638): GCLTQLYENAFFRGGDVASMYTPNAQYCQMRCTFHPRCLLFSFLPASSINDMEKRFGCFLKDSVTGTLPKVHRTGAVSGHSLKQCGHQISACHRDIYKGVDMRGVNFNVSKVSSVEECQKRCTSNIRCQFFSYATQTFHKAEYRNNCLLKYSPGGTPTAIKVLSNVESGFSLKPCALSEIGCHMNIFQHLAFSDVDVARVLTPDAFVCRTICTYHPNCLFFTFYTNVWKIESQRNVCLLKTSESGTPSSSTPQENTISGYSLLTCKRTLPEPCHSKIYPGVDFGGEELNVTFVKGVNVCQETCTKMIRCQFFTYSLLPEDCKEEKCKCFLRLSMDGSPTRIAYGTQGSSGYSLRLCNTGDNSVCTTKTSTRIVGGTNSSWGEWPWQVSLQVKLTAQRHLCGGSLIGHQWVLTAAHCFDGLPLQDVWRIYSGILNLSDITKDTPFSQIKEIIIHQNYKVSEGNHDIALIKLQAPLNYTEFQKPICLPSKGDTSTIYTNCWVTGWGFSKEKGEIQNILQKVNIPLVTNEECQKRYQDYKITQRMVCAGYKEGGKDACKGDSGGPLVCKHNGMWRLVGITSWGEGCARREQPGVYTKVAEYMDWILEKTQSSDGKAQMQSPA
Outline: (§7)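 Human plasma kallikrein was used at about 3 nM with Spectrozyme PK at 100 μM (in-well, set from KM), in pH 7.4 Tris-HCl with NaCl, CaCl2, PEG8000 and Tween80. Residual activity was measured at several test compound concentrations; IC50 was fitted by logistic equation where inhibition was concentration-dependent.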

[17] = tested on: human plasma kallikrein; assay: as above; type: biochemical; conditions: ratio of IC50 values
Outline: as §7

[18] = target: T3, bovine trypsin (Bos taurus, UniProt P00760); assay: Inhibition of trypsin, chromogenic substrate hydrolysis assay; type: biochemical
T3 sequence (P00760 24-246): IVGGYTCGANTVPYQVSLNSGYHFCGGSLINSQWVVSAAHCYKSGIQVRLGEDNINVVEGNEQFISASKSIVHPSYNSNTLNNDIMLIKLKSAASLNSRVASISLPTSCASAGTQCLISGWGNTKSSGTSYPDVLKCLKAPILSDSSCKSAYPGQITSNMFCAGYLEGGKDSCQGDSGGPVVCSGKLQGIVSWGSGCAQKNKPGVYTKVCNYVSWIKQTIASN
Outline: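 Bovine trypsin at 500 ng/mL with S-2222 at 650 μM in-well (substrate level from KM), in pH 7.4 Tris-HCl containing NaCl, CaCl2, PEG8000 and Tween80. Residual activity was measured at several test compound concentrations, with logistic fitting for IC50 where inhibition was concentration-dependent.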

[19] = target: bovine α-chymotrypsin (Bos taurus, UniProt P00766, DEL14-15/DEL147-148); assay: Inhibition of chymotrypsin, chromogenic substrate hydrolysis assay; type: biochemical
Outline: (§8)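 Bovine α-chymotrypsin at 500 ng/mL with N-succinyl-Ala-Ala-Pro-Phe-p-nitroanilide at 910 μM in-well (from KM), in pH 7.4 Tris-HCl with NaCl, CaCl2, PEG8000 and Tween80. Residual activity was measured over several test compound concentrations, with logistic fitting for IC50 where inhibition was concentration-dependent.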

[20] = tested on: bovine α-chymotrypsin; assay: as above; type: biochemical; conditions: ratio of IC50 values
Outline: as §8

[21] = target: T1, human FXIIa; assay: Affinity to human FXIIa by intrinsic tryptophan fluorescence spectroscopy; type: binding
Outline: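 Test compound (100 μM) was titrated into human FXIIa (350 nM) in 50 mM Tris-HCl pH 7.4 with 150 mM NaCl and 0.1% PEG8000 at 37 °C. Intrinsic tryptophan fluorescence was read at λem 348 nm (λex 280 nm). The fluorescence change was fitted to a quadratic equilibrium binding equation to give Kd.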

[22] = target: T1, human FXIIa; assay: Inhibition of FXIIa-mediated activation of FXI to FXIa; type: biochemical
Outline: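 Zymogen FXI (4 μM as added), human FXIIa (200 nM as added) and test compound (1000–0.32 μM as added) were combined in Tris-HCl pH 7.4 at 37 °C. After 5 min, S-2366 (stock 6.9 mM) was added. The FXIa generated was measured as the initial A405 rate. A logistic fit of relative residual activity gave IC50 and efficacy.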

[23] = tested on: human plasma; assay: Activated partial thromboplastin time; type: biochemical; conditions: normal human plasma, ellagic acid APTT reagent
Outline: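 Citrated pooled normal human plasma was mixed with test compound (solutions of 0–983 μM as added) and prewarmed ellagic acid APTT reagent (0.2%). After 4 min at 37 °C, clotting was started with prewarmed 25 mM CaCl2 and the clotting time was read on a fibrometer. The concentration giving a 1.5-fold increase in APTT was derived. Values are means of three experiments.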

[24] = tested on: human plasma; assay: Prothrombin time; type: biochemical; conditions: normal human plasma; highest concentration tested about 980 μM
Outline: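 Thromboplastin-D was reconstituted in distilled water and warmed to 37 °C. Citrated pooled normal human plasma was incubated with test compound (solutions of 0–983 μM as added) for 30 s at 37 °C. Clotting was started by adding the prewarmed thromboplastin-D and the clotting time was read on a fibrometer. The concentration giving a 1.5-fold increase in PT was derived. Values are means of three experiments.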

Compound: O=C(NC[C@H]1CN(c2ccc(N3CCOCC3=O)cc2)C(=O)O1)c1ccc(Cl)s1 [Rivaroxaban]
- APTT (EC×1.5) [1]: ~0.06 µM
- PT (EC×1.5) [2]: ~0.08 µM

Compound: COC(=O)c1nc(N)n(C(=O)c2ccccc2)n1 [Inhibitor 2, Methyl 5-amino-1-benzoyl-1H-1,2,4-triazole-3-carboxylate]
- decrease in the inhibition potency ([3]; FXIIa IC50 relative to inhibitor 1): ~ 2.2 fold
- DeltaY (efficacy of inhibition) ([3]; human FXIIa, ± 1 S.E.): 92.2 ± 3.1%
- HS (Hill slope) ([3]; human FXIIa, ± 1 S.E.): 1.09 ± 0.14

Compound: COC(=O)c1nc(N)n(C(=O)c2ccc(C(C)(C)C)cc2)n1 [Inhibitor 1, Methyl 5-amino-1-(4-(tert-butyl)benzoyl)-1H-1,2,4-triazole-3-carboxylate]
- HS (Hill slope) ([3]; human FXIIa, ± 1 S.E.): 1.7 ± 0.4
- IC50 [4]: 235 ± 52.5 µM
- DeltaY (efficacy of inhibition) ([4]; Thrombin): 106 ± 7%
- HS (Hill slope) ([4]; Thrombin): 0.4 ± 0.1
- selectivity index to human FXIIa over thrombin [5]: 2137 fold
- IC50 [6]: > 577 µM
- selectivity to FXIIa over FXa [7]: at least 4545 fold
- IC50 [8]: 16.8 ± 6.7 µM
- DeltaY (efficacy of inhibition) ([8]; FXIa): 32 ± 11%
- HS (Hill slope) ([8]; FXIa): 1.9 ± 2.8
- selectivity index to human FXIIa over FXIa [9]: 153 fold
- IC50 [10]: 83.2 ± 37 µM
- DeltaY (efficacy of inhibition) ([10]; Plasmin): 25 ± 12%
- HS (Hill slope) ([10]; Plasmin): 1.4 ± 1.6
- selectivity index to human FXIIa over plasmin [11]: 756 fold
- IC50 [12]: > 1000 µM
- selectivity to FXIIa over FIXa [13]: at least 4545 fold
- IC50 [14]: > 1000 µM
- selectivity to FXIIa over FVIIa/TF [15]: at least 4545 fold
- IC50 [16]: > 500 µM
- selectivity to FXIIa over plasma kallikrein [17]: at least 4545 fold
- IC50 [18]: > 1000 µM
- selectivity to FXIIa over trypsin ([18]; ratio of IC50 values): at least 4545 fold
- IC50 [19]: > 1000 µM
- selectivity to FXIIa over α-chymotrypsin [20]: at least 4545 fold
- Kd [21]: 0.98 ± 0.13 µM
- IC50 [22]: ~2 µM
- efficacy of FXIIa inhibition using the macromolecule substrate FXI ([22]; residual FXIa activity by S-2366, pH 7.4, 37 °C): ~ 41%
- APTT (EC×1.5), concentration required to increase APTT by 1.5-fold [23]: ~340 µM
- APTT (EC×1.5), concentration required to increase APTT by 1.5-fold ([23]; listed as 1): ~ 340 μM
- PT (EC×1.5), concentration required to increase PT by 1.5-fold [24]: not significantly affected

Compound: CNC(=O)c1nc(N)n(C(=O)c2ccc(C(C)(C)C)cc2)n1 [Inhibitor 5, 5-amino-1-(4-(tert-butyl)benzoyl)-N-methyl-1-1H-1,2,4-triazole-3-carboxamide]
- IC50 ([3]; human FXIIa, Tris-HCl buffer pH 7.4, 37 °C, ± 1 S.E.): 340 ± 30.5 µM
- DeltaY (efficacy of inhibition) ([3]; human FXIIa, ± 1 S.E.): 103 ± 5%
- HS (Hill slope) ([3]; human FXIIa, ± 1 S.E.): 1.26 ± 0.27
